ChEMBL document CHEMBL1157414, “Cytotoxic dihydroagarofuranoid sesquiterpenes from the seeds of Celastrus orbiculatus” (J Nat Prod, 2008)

These compounds were tested on HL-60 (assay: Cytotoxicity against human HL60 cells after 72 hrs by MTT assay). Settings: HL-60, 72 h.
Format: functional, cell-based
How it was run: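 HL-60 human leukemia cells were plated in 96-well plates and exposed in triplicate to graded concentrations for 72 h. MTT was added for 4 h at 37 °C, then extraction buffer (10% SDS, 5% isobutanol, 0.01 M HCl) overnight at 37 °C. Absorbance was read at 570 nm.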

Row | SMILES | IC50
1 | CCCC(=O)O[C@@H]1[C@@H]2[C@@H](OC(C)=O)[C@]3(OC2(C)C)[C@H](C)CC[C@H](OC(=O)c2ccccc2)[C@@]3(C)[C@@H]1OC(=O)c1ccccc1 | 5.3 µM
2 | CC(=O)O[C@H]1C[C@@H]2[C@@H](OC(=O)c3ccccc3)[C@]3(OC2(C)C)[C@H](C)CC[C@H](OC(=O)c2ccccc2)[C@@]13C | 2.8 µM
3 | CC(=O)O[C@H]1C[C@@H](C)[C@@]23C[C@@H](C[C@H](OC(C)=O)[C@]2(C)[C@H]1OC/C=C/c1ccccc1)C(C)(C)O3 | 3.3 µM
4 | CC(=O)O[C@@H]1[C@H]2[C@@H](O)[C@@H](OC(=O)c3ccccc3)[C@]3(C)[C@@H](OC/C=C/c4ccccc4)CC[C@@H](C)[C@@]13OC2(C)C | 8.3 µM
5 | CC(=O)O[C@@H]1[C@@H]2[C@@H](OC(C)=O)[C@]3(OC2(C)C)[C@H](C)CC[C@H](OC(C)=O)[C@@]3(C)[C@H]1OC(=O)c1ccccc1 | 6.8 µM

These compounds were tested on HL-60 (assay: Cytotoxicity against human HL60 cells at 10 uM after 72 hrs by MTT assay). Settings: not given.
Format: functional
How it was run: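 MTT was added for 4 h at 37 °C, followed by extraction buffer (10% SDS, 5% isobutanol, 0.01 M HCl) overnight at 37 °C. Absorbance was read at 570 nm, with etoposide as positive control.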

Row | SMILES | Activity
6 | CC(=O)O[C@@H]1[C@H]2C[C@H](OC/C=C/c3ccccc3)[C@]3(C)[C@@H](OC(C)=O)[C@@H](OC(=O)c4ccccc4)C[C@@H](C)[C@@]13OC2(C)C | <50%
7 | CC(=O)O[C@H]1CC[C@@H](C)[C@]23OC(C)(C)[C@H](C[C@H](OC(=O)c4ccccc4)[C@]12C)[C@H]3O | <50%
8 | CC(=O)O[C@@H]1[C@H]2[C@@H](O)[C@@H](OC(=O)c3ccccc3)[C@]3(C)[C@@H](O)CC[C@@H](C)[C@@]13OC2(C)C | <50%
9 | CC(=O)O[C@@H]1[C@H]2C[C@H](OC/C=C/c3ccccc3)[C@]3(C)[C@@H](OC(C)=O)[C@@H](O)C[C@@H](C)[C@@]13OC2(C)C | <50%
10 | CC(=O)O[C@H]1C[C@](C)(O)[C@@]23C[C@@H](C[C@H](OC(=O)/C=C/c4ccccc4)[C@]2(C)[C@H]1OC(C)=O)C(C)(C)O3 | <50%
11 | CC(=O)O[C@H]1CC[C@@H](CO)[C@]23OC(C)(C)[C@H](C[C@H](OC(=O)c4ccccc4)[C@]12C)[C@H]3OC(=O)c1ccccc1 | <50%
12 | C[C@@H]1CC[C@H](OC(=O)c2ccccc2)[C@@]2(C)[C@H](OC(=O)c3ccccc3)[C@H](OC(=O)c3ccccc3)[C@@H]3[C@@H](O)[C@]12OC3(C)C | <50%
13 | CC(=O)O[C@@H]1[C@H]2[C@@H](OC(=O)c3ccccc3)[C@H](OC(=O)c3ccccc3)[C@]3(C)[C@@H](OC(=O)c4ccccc4)CC[C@@H](C)[C@@]13OC2(C)C | <50%
14 | CC(=O)O[C@@H]1[C@@H]2[C@@H](OC(C)=O)[C@]3(OC2(C)C)[C@H](C)CC[C@H](O)[C@@]3(C)[C@@H]1OC(=O)c1ccccc1 | <50%
15 | CC(=O)O[C@@H]1[C@@H]2[C@@H](OC(C)=O)[C@]3(OC2(C)C)[C@H](C)CC[C@H](OC(=O)c2ccccc2)[C@@]3(C)[C@@H]1OC(=O)c1ccccc1 | <50%
